For the assay, the target named is T1, NADP-dependent malic enzyme (Homo sapiens, UniProt P48163).
T1 sequence (P48163 whole entry): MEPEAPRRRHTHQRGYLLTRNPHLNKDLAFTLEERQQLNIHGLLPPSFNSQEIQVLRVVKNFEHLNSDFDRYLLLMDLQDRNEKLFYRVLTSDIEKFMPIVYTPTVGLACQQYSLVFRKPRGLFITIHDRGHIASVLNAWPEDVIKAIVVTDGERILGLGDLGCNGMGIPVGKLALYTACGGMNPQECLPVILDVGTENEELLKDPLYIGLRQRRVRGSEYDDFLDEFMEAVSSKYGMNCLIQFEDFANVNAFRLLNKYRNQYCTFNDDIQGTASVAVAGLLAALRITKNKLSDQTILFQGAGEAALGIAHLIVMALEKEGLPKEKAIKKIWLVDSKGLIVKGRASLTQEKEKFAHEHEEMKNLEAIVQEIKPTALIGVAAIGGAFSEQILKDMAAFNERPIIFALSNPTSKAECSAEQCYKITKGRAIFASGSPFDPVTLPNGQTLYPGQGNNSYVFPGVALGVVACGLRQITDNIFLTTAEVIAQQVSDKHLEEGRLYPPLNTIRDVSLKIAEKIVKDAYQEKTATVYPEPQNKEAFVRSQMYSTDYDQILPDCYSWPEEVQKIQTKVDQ
The assay can be described thus: Inhibitory activity against cytosolic malic enzyme. An outline of the steps:
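Coupled endpoint assay. Enzyme pre-incubated with compound 45 min at room temperature in 85 mM Tris pH 7.5 containing 2 mM malic acid and 5 mM MnCl2. Reaction started with 124 µM NADP, run 30 min at room temperature, stopped with 0.5 M EDTA. NADPH formed read via MTS/PMS reduction to formazan, absorbance at 492 nm.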

Turning to `COc1ccc(N2CCN(c3cc(O)n(-c4cccc(Cl)c4Cl)c3O)CC2)cc1` [1-(2,3-dichlorophenyl)-3-(4-(4-methoxyphenyl)piperazin-1-yl)pyrrolidine-2,5-dione], the half-maximal inhibitory concentration (IC50) (commonly the midpoint of a concentration-inhibition curve) was over 20 µM. Compound `COc1ccc(N2CCN(c3cc(O)n(-c4ccccc4)c3O)CC2)cc1` [3-(4-(4-methoxyphenyl)piperazin-1-yl)-1-phenylpyrrolidine-2,5-dione] gave an IC50 of over 20 µM.

The values are drawn from BindingDB's records for doi:10.1016/j.bmcl.2005.10.065 (Cytrx Laboratories, 2005).
